# Data from ChEMBL document CHEMBL4351006, “A new exploration towards aminothiazolquinolone oximes as potentially multi-targeting antibacterial agents: Design, synthesis and evaluation acting on microbes, DNA, HSA and topoisomerase IV” (Eur J Med Chem, 2019).
# What was measured:
# [1] = system: Candida parapsilosis; assay: Antifungal activity against Candida parapsilosis ATCC 22019 assessed as reduction in fungal cell viability incubated for 24 hrs by two fold serial dilution method; conditions: Lodderomyces parapsilosis, ATCC 22019, 24 h
# [2] = system: Klebsiella pneumoniae; assay: Antibacterial activity against Klebsiella pneumoniae assessed as reduction in bacterial cell viability incubated for 24 hrs by two fold serial dilution method; format: functional
# Method in brief: (§1)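 Broth two-fold serial dilution run to CLSI guidelines. Chloromycin, norfloxacin and fluconazole served as reference drugs.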
# [3] = system: Staphylococcus aureus; assay: Antibacterial activity against Staphylococcus aureus ATCC 25923 assessed as reduction in bacterial cell viability incubated for 24 hrs by two fold serial dilution method; format: functional; conditions: ATCC 25923, 24 h
# Method in brief: as §1
# [4] = system: Pseudomonas aeruginosa; assay: Antibacterial activity against Pseudomonas aeruginosa ATCC 27853 assessed as reduction in bacterial cell viability incubated for 24 hrs by two fold serial dilution method; format: functional; conditions: ATCC 27853, 24 h
# Method in brief: as §1
# [5] = system: Candida tropicalis; assay: Antifungal activity against Candida tropicalis assessed as reduction in fungal cell viability incubated for 24 hrs by two fold serial dilution method; format: functional
# Method in brief: as §1
# [6] = system: Staphylococcus aureus; assay: Antibacterial activity against Staphylococcus aureus ATCC 29213 assessed as reduction in bacterial cell viability incubated for 24 hrs by two fold serial dilution method; format: functional; conditions: ATCC 29213, 24 h
# Method in brief: as §1
# [7] = system: Escherichia coli; assay: Antibacterial activity against Escherichia coli assessed as reduction in bacterial cell viability incubated for 24 hrs by two fold serial dilution method; format: functional
# Method in brief: as §1
# [8] = system: Escherichia coli; assay: Antibacterial activity against Escherichia coli ATCC 25922 assessed as reduction in bacterial cell viability incubated for 24 hrs by two fold serial dilution method; format: functional; conditions: ATCC 25922, 24 h
# Method in brief: as §1
# [9] = system: Candida albicans; assay: Antifungal activity against Candida albicans ATCC 90023 assessed as reduction in fungal cell viability incubated for 24 hrs by two fold serial dilution method; format: functional; conditions: ATCC 90023, 24 h
# Method in brief: as §1
# [10] = system: Pseudomonas aeruginosa; assay: Antibacterial activity against Pseudomonas aeruginosa assessed as reduction in bacterial cell viability incubated for 24 hrs by two fold serial dilution method; format: functional
# Method in brief: as §1
# [11] = system: Staphylococcus aureus; assay: Antibacterial activity against methicillin resistant Staphylococcus aureus N315 assessed as reduction in bacterial cell viability incubated for 24 hrs by two fold serial dilution method; format: functional; conditions: N315, 24 h
# Method in brief: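 MIC by two-fold serial dilution following CLSI, with chloromycin and norfloxacin as reference drugs.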
# [12] = system: Acinetobacter baumannii; assay: Antibacterial activity against Acinetobacter baumannii assessed as reduction in bacterial cell viability incubated for 24 hrs by two fold serial dilution method; format: functional
# Method in brief: as §1
# [13] = system: Staphylococcus aureus; assay: Antibacterial activity against Staphylococcus aureus assessed as reduction in bacterial cell viability incubated for 24 hrs by two fold serial dilution method; format: functional
# Method in brief: as §1
# [14] = system: Candida albicans; assay: Antifungal activity against Candida albicans assessed as reduction in fungal cell viability incubated for 24 hrs by two fold serial dilution method; format: functional
# Method in brief: as §1
# [15] = system: Enterococcus faecalis; assay: Antibacterial activity against Enterococcus faecalis assessed as reduction in bacterial cell viability incubated for 24 hrs by two fold serial dilution method; format: functional
# Method in brief: as §1
# [16] = system: Aspergillus fumigatus; assay: Antifungal activity against Aspergillus fumigatus assessed as reduction in fungal cell viability incubated for 24 hrs by two fold serial dilution method; format: functional
# Method in brief: as §1
SMILES,MIC [1] [µM],MIC [2] [µM],MIC [3] [µM],MIC [4] [µM],MIC [5] [µM],MIC [6] [µM],MIC [7] [µM],MIC [8] [µM],MIC [9] [µM],MIC [10] [µM],MIC [11] [µM],MIC [12] [µM],MIC [13] [µM],MIC [14] [µM],MIC [15] [µM],MIC [16] [µM]
CCn1cc(-c2csc(N)n2)c(=O)c2cc(F)c(N3CCN(C/C(=N/OC)c4ccc(Cl)cc4)CC3)cc21,115,231,58,58,115,231,231,461,463,231,29,115,231,231,115,461
CCn1cc(-c2csc(N)n2)c(=O)c2cc(N3CCN(C/C(C)=N/OC)CC3)c(Cl)cc21,67,135,135,135,269,135,269,269,269,269,67,135,67,539,135,269
CCn1cc(-c2csc(N)n2)c(=O)c2cc(F)c(N3CCN(C/C(=N/OC)c4ccc(OC)cc4)CC3)cc21,465,465,465,465,232,465,465,232,465,465,465,465,465,232,232,465
OC(Cn1cncn1)(Cn1cncn1)c1ccc(F)cc1F [FLUCONAZOLE],13,,,,26,,,,7,,,,,13,,836
CCn1cc(-c2csc(N)n2)c(=O)c2cc(F)c(N3CCN(C/C(C)=N/OCc4ccc(Cl)cc4Cl)CC3)cc21,848,848,848,848,424,848,424,848,106,848,424,848,848,848,424,424
CCO/N=C(\C)CN1CCN(c2cc3c(cc2F)c(=O)c(-c2csc(N)n2)cn3CC)CC1,68,135,135,135,68,68,135,68,542,135,135,135,34,1080,68,542
CCn1cc(-c2csc(N)n2)c(=O)c2cc(F)c(N3CCN(C/C(=N/OC)c4ccc(F)cc4)CC3)cc21,951,951,238,951,951,475,475,951,951,951,238,951,475,951,475,951
